Laboratory results taken from ChEMBL document CHEMBL1128735, “CCK-A receptor selective antagonists derived from the CCK-A receptor selective tetrapeptide agonist Boc-Trp-Lys(Tac)-Asp-MePhe-NH2 (A-71623)” (J Med Chem, 1995).
The source made the active and inactive calls. No cut-off for these calls is given here.

Legend:
Cavia porcellus [1] = species on record: Cavia porcellus; assay: Effective concentration required to induce contraction of guinea pig gall bladder
[2] = target: T1, Cholecystokinin receptor type A (Homo sapiens, UniProt P32238); assay: Displacement of CCK-8 from CHO cell membranes expressing human Cholecystokinin type A receptor; details: for Log IC50: cho
T1 sequence (P32238 whole entry): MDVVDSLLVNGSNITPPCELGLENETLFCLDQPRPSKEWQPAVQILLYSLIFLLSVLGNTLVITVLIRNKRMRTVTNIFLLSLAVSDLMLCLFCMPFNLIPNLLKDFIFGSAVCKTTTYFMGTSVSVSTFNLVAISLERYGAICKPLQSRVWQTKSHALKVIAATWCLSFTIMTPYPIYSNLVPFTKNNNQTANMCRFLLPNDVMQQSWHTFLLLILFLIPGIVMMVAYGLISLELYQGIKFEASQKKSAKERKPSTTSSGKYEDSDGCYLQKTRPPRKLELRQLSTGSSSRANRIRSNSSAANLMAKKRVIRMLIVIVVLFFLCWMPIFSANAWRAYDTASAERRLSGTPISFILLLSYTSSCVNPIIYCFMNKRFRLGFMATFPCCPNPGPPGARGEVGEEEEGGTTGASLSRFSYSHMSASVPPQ

[3] = target: T2, Gastrin/cholecystokinin type B receptor (Homo sapiens, UniProt P32239); assay: Displacement of CCK-8 from human Cholecystokinin type B receptor expressing CHO cell membranes; details: for Log IC50: cho
T2 sequence (P32239 whole entry): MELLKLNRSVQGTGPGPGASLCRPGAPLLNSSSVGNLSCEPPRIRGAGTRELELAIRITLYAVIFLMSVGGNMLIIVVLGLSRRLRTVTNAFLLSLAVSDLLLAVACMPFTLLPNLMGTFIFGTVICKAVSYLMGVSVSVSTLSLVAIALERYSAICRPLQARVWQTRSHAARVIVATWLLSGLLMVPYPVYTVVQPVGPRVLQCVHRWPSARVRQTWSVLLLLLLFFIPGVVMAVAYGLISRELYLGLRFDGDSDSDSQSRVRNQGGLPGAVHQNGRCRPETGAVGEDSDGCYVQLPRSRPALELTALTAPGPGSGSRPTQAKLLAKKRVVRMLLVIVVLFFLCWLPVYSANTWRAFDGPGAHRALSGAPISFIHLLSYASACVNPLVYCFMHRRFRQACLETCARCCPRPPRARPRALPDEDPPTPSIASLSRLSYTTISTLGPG

Cavia porcellus [4] = species on record: Cavia porcellus; assay: Percent contraction induced by compound at […] in guinea pig gall bladder was determined; assay type: functional
Cavia porcellus [5] = species on record: Cavia porcellus; assay: Percent contraction induced by compound at […] in guinea pig gall bladder was determined; Inactive; assay type: functional
[6] = target: T3, Cholecystokinin receptor type A (Cavia porcellus, UniProt Q63931); assay: Antagonist activity against CCK-8 induced responses in guinea pig gall bladder was determined; assay type: functional, tissue-based; details: for Kb: read-out: pA2 (converted)
T3 sequence (Q63931 whole entry): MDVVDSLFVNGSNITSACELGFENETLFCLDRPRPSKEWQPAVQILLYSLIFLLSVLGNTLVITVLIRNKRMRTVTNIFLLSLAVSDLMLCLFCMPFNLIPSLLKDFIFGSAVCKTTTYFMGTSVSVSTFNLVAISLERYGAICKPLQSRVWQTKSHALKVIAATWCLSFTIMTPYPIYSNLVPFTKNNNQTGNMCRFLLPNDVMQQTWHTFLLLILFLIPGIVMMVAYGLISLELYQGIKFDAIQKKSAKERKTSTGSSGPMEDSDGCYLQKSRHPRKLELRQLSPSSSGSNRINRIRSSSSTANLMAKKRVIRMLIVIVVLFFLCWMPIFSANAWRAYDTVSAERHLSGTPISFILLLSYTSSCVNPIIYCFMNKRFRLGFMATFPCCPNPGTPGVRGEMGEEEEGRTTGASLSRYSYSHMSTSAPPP
Summary of the method: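 Isolated guinea pig gallbladder rings in physiological salt solution at 37 °C, 95% O2/5% CO2, pH 7.4, under 1 g resting tension, with isometric force recording. Tissues from at least three animals were incubated 60 min with antagonist (three to five concentrations), then given a cumulative sulfated CCK-8 curve. Paired untreated tissue served as time/solvent control for the concentration ratio. pA2 was derived by Schild analysis.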

SMILES: CC(=O)N[C@@H](Cc1c[nH]c2ccccc12)C(=O)N[C@@H](CCCCNC(=O)Nc1ccccc1C)C(=O)N[C@@H](CC(=O)O)C(=O)N[C@@H](Cc1ccc(C)cc1)C(N)=O [listing 1 of 2 here]
- EC50 (Cavia porcellus [1]): 1.58 nM
- IC50 [2]: 20 nM
- IC50 [3]: 5010 nM

SMILES: CC(=O)N[C@@H](Cc1c[nH]c2ccccc12)C(=O)N[C@@H](CCCCNC(=O)Nc1ccccc1Cl)C(=O)N[C@@H](CC(=O)O)C(=O)N[C@@H](Cc1ccc(C)cc1)C(N)=O [listing 1 of 2 here]
- Activity (Cavia porcellus [4]): 117%

SMILES: Cc1cccc(NC(=O)N[C@@H]2N=C(c3ccccc3)c3ccccc3N(C)C2=O)c1 [L-365260]
- IC50 [2]: 158 nM

SMILES: CC(=O)N[C@H](Cc1c[nH]c2ccccc12)C(=O)NC(Cc1cccc(NC(=O)Nc2ccccc2C)c1)C(=O)N[C@H](CC(=O)O)C(=O)N[C@@H](Cc1ccc(C)cc1)C(N)=O (stereo not given in full)
- Activity (Cavia porcellus [5]): inactive
- Log IC50 [2]: -7.2
- Log IC50 [3]: -4.3
- pA2 [6]: 7.4

SMILES: CC(=O)N[C@@H](Cc1c[nH]c2ccccc12)C(=O)N[C@@H](Cc1ccc(NC(=O)Nc2ccccc2C)cc1)C(=O)N[C@@H](CC(=O)O)C(=O)N[C@@H](Cc1ccc(C)cc1)C(N)=O
- IC50 [2]: 31.6 nM
- IC50 [3]: 100000 nM
- Kb [6]: 39.8 nM

SMILES: CC(=O)N[C@@H](Cc1c[nH]c2ccccc12)C(=O)NC(Cc1cccc(NC(=O)Nc2ccccc2C)c1)C(=O)N[C@@H](CC(=O)O)C(=O)N[C@H](Cc1ccc(C)cc1)C(N)=O (stereo not given in full)
- Activity (Cavia porcellus [5]): inactive
- Log IC50 [2]: -7
- Log IC50 [3]: -5
- pA2 [6]: 7.2

SMILES: CC(=O)N[C@@H](Cc1c[nH]c2ccccc12)C(=O)N[C@@H](CCCCNC(=O)Nc1ccccc1C)C(=O)N[C@@H](CC(=O)O)C(=O)N[C@@H](Cc1ccc(C)cc1)C(N)=O [listing 2 of 2 here]
- Activity (Cavia porcellus [4]): 105%

SMILES: CC(=O)N[C@@H](Cc1c[nH]c2ccccc12)C(=O)NC(Cc1ccc(NC(=O)Nc2ccccc2Cl)cc1)C(=O)N[C@@H](CC(=O)O)C(=O)N[C@H](Cc1ccc(C)cc1)C(N)=O (stereo not given in full)
- Activity (Cavia porcellus [5]): inactive

SMILES: CC(=O)N[C@@H](Cc1c[nH]c2ccccc12)C(=O)N[C@@H](CCCCNC(=O)Nc1ccccc1Cl)C(=O)N[C@@H](CC(=O)O)C(=O)N[C@@H](Cc1ccc(C)cc1)C(N)=O [listing 2 of 2 here]
- EC50 (Cavia porcellus [1]): 0.501 nM
- Log IC50 [2]: -8.3
- Log IC50 [3]: -6

SMILES: CC(=O)N[C@@H](Cc1c[nH]c2ccccc12)C(=O)N[C@@H](Cc1ccc(NC(=O)Nc2ccccc2Cl)cc1)C(=O)N[C@@H](CC(=O)O)C(=O)N[C@@H](Cc1ccc(C)cc1)C(N)=O
- IC50 [2]: 100 nM
- IC50 [3]: 63100 nM
- Kb [6]: 79.4 nM

SMILES: CC(=O)N[C@@H](Cc1c[nH]c2ccccc12)C(=O)NC(Cc1ccc(NC(=O)Nc2ccccc2C)cc1)C(=O)N[C@@H](CC(=O)O)C(=O)N[C@H](Cc1ccc(C)cc1)C(N)=O (stereo not given in full)
- Activity (Cavia porcellus [5]): inactive
